GRIN3A LBD mod = binders of NR3A ligand-binding domain, primary screen, biophysical, differential scanning fluorimetry, uHTS | Glutamate receptor ionotropic, NMDA 3A (GRIN3A) ligand-binding domain | NR3A LBD differential scanning fluorimetry, Tm shift; 0% = protein alone, 100% = glycine-bound protein | Tm shift relative to glycine control, % at 25 µM | 340,000 tested, 2.5% active;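 active = melting temperature shift of at least 10% of the positive control shift, at one fixed dose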
CHOP inhibitor = inhibitors of CHOP promoter induction, primary screen, cell-based, unfolded protein response, luciferase reporter. CHO-K1 CHOP-promoter luciferase, tunicamycin-induced, 15-18 h. inhibition, % at 10 µM. 220,000 tested, 3.8% active;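 active = compounds that reduced the stress-induced luciferase reporter signal by more than about 70% of percent inhibition, limit read from the data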;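 note: 0% = tunicamycin plus vehicle and 100% = wells without tunicamycin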
Beta cell apopt = inhibitors of cytokine-induced beta cell apoptosis, primary screen, luminescence. INS-1E cytokine-induced death, ATP luminescence, 48 h; percent of positive-control rescue, neutral wells zero. protection from apoptosis, % (concentration not given with the values). 300,000 tested, 0.8% active. AID 435005, 2010;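 active = Every replicate reaches about 75%, or at least half do and their mean reaches it too, limit read from the data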;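 note: 0% = cytokine-treated negative control wells and 100% = positive control rescue; higher means more ATP so stronger rescue from cytokine killing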
PREPL inhibitor = PREPL enzyme inhibitors, primary screen, biochemical, fluorescence polarization | recombinant PREPL, fluorescence polarization activity-based probe | inhibition, % at 5.96 µM | 320,000 tested, 0.68% active | Prolyl endopeptidase-like (Homo sapiens), Q4J6C6 | AID 2751, 2010; in the data active = inhibition above about 43%;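 note: 0% = enzyme with DMSO and 100% = wells lacking enzyme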
Target sequence (Q4J6C6 whole entry, looked up): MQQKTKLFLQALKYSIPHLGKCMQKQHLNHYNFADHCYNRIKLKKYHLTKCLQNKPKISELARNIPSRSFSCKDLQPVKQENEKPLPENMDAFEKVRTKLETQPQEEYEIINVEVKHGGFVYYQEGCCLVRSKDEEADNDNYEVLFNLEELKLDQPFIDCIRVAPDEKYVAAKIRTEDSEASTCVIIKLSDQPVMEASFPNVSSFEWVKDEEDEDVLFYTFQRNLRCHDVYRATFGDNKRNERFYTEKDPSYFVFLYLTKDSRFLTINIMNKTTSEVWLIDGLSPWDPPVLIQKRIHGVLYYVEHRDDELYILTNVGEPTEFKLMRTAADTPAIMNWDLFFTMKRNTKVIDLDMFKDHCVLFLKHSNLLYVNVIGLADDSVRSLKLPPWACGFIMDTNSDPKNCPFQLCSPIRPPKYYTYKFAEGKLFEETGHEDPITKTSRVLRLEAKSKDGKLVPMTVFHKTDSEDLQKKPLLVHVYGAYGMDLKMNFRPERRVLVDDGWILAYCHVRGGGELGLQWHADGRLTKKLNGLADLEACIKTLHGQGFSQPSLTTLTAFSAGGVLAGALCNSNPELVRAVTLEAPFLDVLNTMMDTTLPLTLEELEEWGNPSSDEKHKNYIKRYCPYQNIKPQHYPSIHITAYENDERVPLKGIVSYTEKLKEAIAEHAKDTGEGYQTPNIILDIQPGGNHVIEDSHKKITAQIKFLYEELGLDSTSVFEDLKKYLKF
T cruzi repl = inhibitors of intracellular T. cruzi growth, primary screen, luminescence, NIH3T3 host cells; T. cruzi beta-gal in NIH3T3, 90 h; inhibition, % (concentration not given with the values); 300,000 tested, 1.4% active;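 active = mean inhibition across valid replicates above about 55%, limit read from the data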;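 note: signal also drops with host cell toxicity which is not excluded here; 0% = plate median of DMSO wells and 100% = zero luminescence signal; higher percent means less beta-gal luminescence so fewer parasites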
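Assay system: NIH/3T3 fibroblasts plus reporter T. cruzi. Amount: NIH/3T3 cells, 5,000 per well. Buffer or medium: DMEM, 2% fetal bovine serum. Doses: compound pinned at 50 nL/well, DMSO. Schedule: ≥90 h infection period, 3 h prior cell attachment. Signal: luminescent β-galactosidase signal after 60 min lysis. Read-out: parasite load inhibition, %.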
CSC inhib = cancer stem cell viability inhibitors, primary screen, luminescence; AID 2717, 2010; 300,000 tested, 1.1% active; inhibition, % at 7.5 µM; cancer stem cell-like cells viability; in the data active = inhibition above about 75%; tested in HMLE shEcad cells
* hit, by the source's call; ? = inconclusive; / = no result shown. A selection: hits, their analogues and other compounds. The true share with any hit is near 6.7%.

SMILES | GRIN3A LBD mod | CHOP inhibitor | Beta cell apopt | PREPL inhibitor | T cruzi repl | CSC inhib
CSc1nc2cc3c(cc2n1C(=O)c1ccc(C)cc1)OCCO3 | -0.8 | 90.1* | -1.6 | 2.8 | 17.4 | -9.3
O=C(NCc1cccs1)c1ccc([N+](=O)[O-])cc1Cl | -3.9 | 8.1 | -6.6 | 17.5 | -4.2 | -1.3
CN1C(=O)/C(=N\OC(=O)c2cccc3ccccc23)c2ccccc21 | -0.7 | 95.1* | -21.1 | 15.7 | -16.8 | 19.1
O=C(Nc1cc(-c2ccccc2)nn1C1CCCCC1)c1ccc(Cl)cc1 | -2.1 | / | 97.3* | -4.2 | / | /
Cc1ccc(-c2cc(C(=O)Nc3ccc(S(=O)(=O)Nc4ncccn4)cc3)[nH]n2)c(O)c1C | 10.2* | 8.2 | -17.1 | -0.8 | -1.1 | -0.7
O=C(CCc1ccccc1)NNc1cc(N2CCCCC2)nc(N2CCCCC2)n1 | -2.8 | 60.8 | 1.8 | 22.0 | 56.8* | -1.8
COc1ccc2[nH]cc(CCNC(=O)CCC3CCCCC3)c2c1 | -0.7 | / | -6.6 | 6.0 | -5.6 | 7.5
Nc1nc(SCc2ccc([N+](=O)[O-])cc2)c2ncn([C@@H]3O[C@H](CO)[C@H](O)C3O)c2n1 (stereo partly specified) | / | -11.8 | / | / | / | /
Cc1ccccc1NC1=C/C(=N\S(=O)(=O)c2ccc(C(=O)O)cc2)c2ccccc2C1=O | -3.8 | / | 107.4* | 28.9 | 42.0 | /
CCOc1ccc(C(=O)N[C@H](C(=O)Nc2cccc(S(=O)(=O)N3CCOCC3)c2)C(C)C)cc1 | 0.6 | / | / | / | / | /
CCOc1ccc(CCNC(=O)Cn2cccc2C(=O)c2ccccc2C)cc1OCC | -1.7 | 75.4* | 0.1 | 5.9 | 38.8 | -1.8
O=C(CNC(=O)c1cccc(Br)c1)N/N=C/c1cc(Br)cc(Br)c1O | 17.1* | 90.6* | -9.2 | 3.2 | -13.9 | 7.3
COc1ccc(CC(=O)Nc2ccc(-c3noc(COc4ccccc4C)n3)cc2)cc1 | -6.8 | 24.2 | 3.1 | 3.5 | 10.8 | -4.0
NCCCC[C@@H]1NC(=O)[C@H](CCC(=O)O)NC(=O)c2cc([N+](=O)[O-])cc(I)c2SC[C@@H](C(=O)NCC(N)=O)NC1=O | 2.5 | 6.8 | -8.3 | 7.5 | -0.7 | 3.2
O=C(CCc1nc2ccccc2c(=O)[nH]1)OCc1ccc(Cl)cc1Cl | -0.7 | 6.2 | -0.8 | -5.2 | -13.0 | -5.8
O=C(NCc1ccccn1)Nc1ccc(Cl)c(Cl)c1 | 1.7 | 44.7 | -7.8 | 5.8 | -0.3 | 1.6
CCOc1cc(NC(=O)c2ccco2)c(OCC)cc1NC(=O)CCc1ccccc1OC | 15.5* | 68.3 | 23.3 | 11.1 | 40.7 | 4.6
CCCc1nc(N2CCOCC2)c(C#N)c2c1CCCC2 | 2.7 | 53.6 | -9.2 | 2.3 | 11.2 | /
CCN(CC)c1ccc(/C=N/NC(=O)c2c(Cl)cnn2C)c(O)c1 | -0.9 | 59.5 | 95.0* | 7.4 | 54.1 | -5.6
Cc1ccc(NC(=O)Nc2nnc(-c3ccccc3)o2)cc1 | 1.8 | -11.2 | -1.3 | 30.8 | -13.1 | 18.4
Cc1cc(C)cc(NC(=O)COC(=O)Cn2cnc3c2c(=O)n(C)c(=O)n3C)c1 | -2.5 | / | / | -0.6 | / | /
CCOC(=O)c1ccc(-n2ccnc2)c(NC(=O)c2cccc(Br)c2)c1 | 0.9 | 10.0 | -0.3 | -0.9 | 62.6* | -1.6
O=c1oc2ccc(Cl)cc2cc1-c1ccccc1 | 14.1* | -8.5 | -2.3 | 6.6 | -6.9 | 5.8
CCCCNC(=O)C1CC(=O)N(CCc2ccc(C)cc2)C1 (stereo unspecified) | 1.9 | / | / | -1.5 | -6.4 | /
CCOC(=O)c1cnc2c(-c3ccccc3)cnn2c1N | 2.9 | 80.4* | 2.5 | 4.0 | 0.0 | 2.1
SMILES | GRIN3A LBD mod | CHOP inhibitor | Beta cell apopt | PREPL inhibitor | T cruzi repl | CSC inhib
Cc1cc(C)c2nc3nc(C)c(C)cc3c(N)c2c1 | 0.2 | 29.5 | / | / | -21.6 | /
CC1CCN(C2=C(NS(=O)(=O)c3ccccc3)C(=O)c3ccccc3C2=O)CC1 | 1.1 | 2.5 | -2.1 | 5.0 | 9.3 | 31.7
N#CC(C#N)=C1C=CC=CN1/C(=C\c1ccco1)C(=O)c1ccccc1 | 0.6 | 110.2* | ? | -6.9 | / | -40.8
CC(=O)c1c(COC(=O)c2ccc(F)cc2)nc2ccccc2[n+]1[O-] | 0.9 | 11.5 | -1.3 | 20.2 | -26.1 | -11.6
COc1ccccc1CC(=O)Nc1ccc(S(=O)(=O)N2CC(C)CC(C)C2)cc1 (stereo unspecified) | -6.3 | / | -7.0 | 6.6 | / | 11.9
Cc1c(CN(C)C)c2c(n1C)C(=O)c1ccc(Br)cc1-2 | -0.8 | 10.6 | 2.6 | 15.9 | 0.9 | 2.9
O=S(=O)(NCc1ccccc1)NCc1ccccc1F | -0.8 | 61.2 | 1.4 | 0.0 | -10.5 | -9.1
CC1=NN(Cc2c(C)nn(Cc3ccccc3)c2C)C(C)(C)C1 | 0.9 | -8.1 | -2.7 | 2.7 | -0.5 | -4.6
CCOCCCn1c(SCc2ccccc2)nnc1-c1ccncc1 | -1.0 | / | -1.3 | 14.4 | 4.3 | 0.9
Cc1cc(N/N=C/c2c(O)ccc3ccccc23)nc(-c2ccccc2O)n1 | 13.8* | 32.8 | 88.7* | 27.7 | -11.3 | 42.2
COC(=O)C(Cc1ccccc1)NCC(=O)Nc1cccc(Cl)c1C (stereo unspecified) | 0.3 | / | -3.0 | 3.6 | 3.6 | -14.5
O=C(Nc1ccc(Cl)cc1)c1cc2c(cc1O)[nH]c1ccccc12 | 31.5* | 77.1* | 38.7 | 10.2 | -14.0 | 115.6*
Cc1cnc(NC(=O)CCCSc2nc3ccccc3s2)s1 | 2.0 | 76.5* | -2.3 | 7.5 | 1.1 | -5.7
Cc1ccc2sc(N(CCCN(C)C)C(=O)c3ccc(Br)s3)nc2c1C | -0.1 | 68.7 | 15.6 | -70.5 | 69.7* | 29.5
CC(C)c1onc(C(=O)Nc2cccc(Cl)c2)c1[N+](=O)[O-] | 19.9* | -3.8 | -7.0 | 25.4 | -15.4 | -3.3
C=CCNC(=S)NNc1nc2c(c(=O)[nH]1)C1(CCCCC1)Cc1ccccc1-2 | 6.5 | 92.7* | 0.0 | -7.8 | -2.2 | 17.6
COc1ccccc1C(CNC(=O)c1ccc(NS(=O)(=O)c2ccc(F)c(C)c2)cc1)N(C)C (stereo unspecified) | 10.2* | / | 1.1 | 18.8 | 14.2 | /
COc1ccc2[nH]c(=O)c(CN(C(=O)C(C)C)c3ccccc3OC)cc2c1 | -0.2 | / | 0.7 | 9.1 | 4.9 | -22.7
O=C(CCl)N1c2ccccc2OCC1c1ccccc1 (stereo unspecified) | 1.0 | 106.0* | 3.1 | 4.0 | 3.0 | -11.2
CCOC(=O)c1ccc(NC(=S)N2CCN(C)CC2)cc1 | -3.9 | / | -5.5 | -2.6 | -4.7 | -8.2
